Results as given in ChEMBL document CHEMBL1137629, “Antiproliferative effect of dihydroxyacetone on Trypanosoma brucei bloodstream forms: cell cycle progression, subcellular alterations, and cell death” (Antimicrob Agents Chemother, 2007).
pIC50: −log10 of the molar value. Calls of active or inactive are those of the source. The calls are words filed in the database; no cut-off is given here.

Experiments:
Trypanosoma brucei [1] = assay: Induction of apoptosis-like programmed cell death in Trypanosoma brucei bloodstream form assessed as increase in intracellular reactive oxygen species production at 3 mM after 24 hrs by FACS analysis; assay type: functional
In short: (§1)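 Bloodstream-form T. brucei MITat 1.2 (VSG 221, strain EATRO 427) were grown axenically at 37°C, 5% CO₂ and exposed to DHA for 24 h. Control and treated cells were then loaded with 10 μM dichlorofluorescein diacetate for 1 h at 37°C. Intracellular fluorescence intensity was read by flow cytometry.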

Trypanosoma brucei [2] = assay: Trypanocidal activity against Trypanosoma brucei bloodstream form at 5 mM up to 24 hrs by spectrophotometry; assay type: functional
In short: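 Proliferation measured in complete medium (33 mM glucose, 15% serum) with a range of DHA concentrations. Cell density followed over 24 h. Triplicate, SD.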

Trypanosoma brucei [3] = assay: Effect on cell cycle of Trypanosoma brucei bloodstream form assessed as DNA content at 4 mM after 24 hrs using propidium iodide staining by FACS analysis; assay type: functional
In short: (§2)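 T. brucei bloodstream forms (MITat 1.2, strain EATRO 427), axenic culture at 37°C, 5% CO₂. Treated 24 h. At least 5 × 10⁵ cells washed in PBS, lysed hypotonically 30 min at room temperature in 10 mM phosphate buffer pH 7.4 with 6 μM digitonin. Nuclei stained with propidium iodide (10 μg/ml final) and analysed by flow cytometry for G₁/S/G₂ distribution and degraded DNA.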

Trypanosoma brucei [4] = assay: Induction of apoptosis-like programmed cell death in Trypanosoma brucei bloodstream form assessed as increase in intracellular reactive oxygen species production at 4 mM after 24 hrs by FACS analysis; assay type: functional; in short: as §1
Trypanosoma brucei [5] = assay: Induction of apoptosis-like programmed cell death in Trypanosoma brucei bloodstream form assessed as loss of mitochondrial-membrane potential at 2 mM after 24 hrs by TMRE staining; assay type: functional
In short: (§3)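 T. brucei MITat 1.2 (EATRO 427) bloodstream forms were grown axenically at 37°C, 5% CO₂ and exposed to DHA for 24 h. Cells at 10⁶/ml were stained with 25 nM TMRE in culture medium for 30 min at 37°C and read at once by flow cytometry. Depolarization control: valinomycin 100 nM. Lower fluorescence signifies lost membrane potential.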

Trypanosoma brucei [6] = assay: Effect on morphological changes in Trypanosoma brucei bloodstream form assessed as presence of atypical combination of number of nucleus after 24 hrs using DAPI staining by phase-contrast microscopy; assay type: functional, organism-based
In short: (§4)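 Bloodstream forms (MITat 1.2, EATRO 427) grown 24 h with or without DHA. Aliquots washed twice in PBS, resuspended, placed on slides and fixed with methanol. Stained 5 min with DAPI (0.1 μg/ml final), then washed. Phase-contrast and fluorescence images scored for nucleus/kinetoplast numbers (1N1K, 1N2K, 2N2K, 2N1K, abnormal). n = 4, Student's t test, SD.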

Trypanosoma brucei [7] = assay: Induction of apoptosis-like programmed cell death in Trypanosoma brucei bloodstream form assessed as loss of mitochondrial-membrane potential at 5 uM after 24 hrs by TMRE staining; assay type: functional
Trypanosoma brucei [8] = assay: Trypanocidal activity against Trypanosoma brucei bloodstream form assessed as induction of autophagy at 3 mM after 24 hrs by transmission electron microscopy; assay type: functional, organism-based
In short: (§5)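 Parasites exposed 24 h to 3 mM DHA. 10⁸ cells fixed 1 h at 4°C in 2% glutaraldehyde in 0.2 M sodium cacodylate with 0.12 M sucrose, held overnight in buffer, postfixed in 1.5% osmium tetroxide and stained with 0.5% uranyl acetate. Dehydrated in ethanol, cleared in propylene oxide, embedded in Agar 100. Sections stained with 5% uranyl acetate and 0.4% lead citrate for TEM. Rapamycin (5 μM) served as the autophagy positive control.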

Trypanosoma brucei [9] = assay: Trypanocidal activity against Trypanosoma brucei bloodstream form assessed as phosphatase activity; assay type: functional, organism-based
In short: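 Parasites in exponential growth diluted to 2 × 10⁵ cells/ml and cultured 24 h with 1–4 mM DHA. Lysis buffer with p-nitrophenyl phosphate (in 1 M sodium acetate pH 5.5, 1% Triton X-100) added. Read at 405 nm after 6 h at 37°C. IC₅₀ derived from phosphatase activity (Bodley method).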

Trypanosoma brucei [10] = assay: Induction of necrosis in Trypanosoma brucei bloodstream form assessed as death of total cell population at > 4 mM up to 24 hrs using propidium iodide staining by FACS analysis
Trypanosoma brucei [11] = assay: Induction of apoptosis-like programmed cell death in Trypanosoma brucei bloodstream form assessed as phosphatidylserine exposure in outer leaflet of plasma membrane at 1 mM after 24 hrs by V-Fluos staining staining; assay type: functional
In short: (§6)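 After 24 h DHA exposure of axenic bloodstream-form T. brucei MITat 1.2 (EATRO 427; 37°C, 5% CO₂), cells were washed in HEPES buffer (10 mM, pH 7.4, 140 mM NaCl, 5 mM CaCl₂). They were then stained with annexin V-Fluos for 15 min at 4°C and analysed by flow cytometry.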

Trypanosoma brucei [12] = assay: Induction of apoptosis-like programmed cell death in Trypanosoma brucei bloodstream form assessed as loss of mitochondrial-membrane potential at 4 mM after 24 hrs by TMRE staining; assay type: functional; in short: as §3
Trypanosoma brucei [13] = assay: Induction of apoptosis-like programmed cell death in Trypanosoma brucei bloodstream form assessed as phosphatidylserine exposure in outer leaflet of plasma membrane at 2 mM after 24 hrs by V-Fluos staining staining; assay type: functional; in short: as §6
Trypanosoma brucei [14] = assay: Trypanocidal activity against Trypanosoma brucei bloodstream form at < 1 mM; assay type: functional, organism-based
Trypanosoma brucei [15] = assay: Effect on morphological changes in Trypanosoma brucei bloodstream form assessed as appearance of multiple folds in mitochondrion membrane at 3 mM after 24 hrs by transmission electron microscopy; assay type: functional, organism-based; in short: as §5
Trypanosoma brucei [16] = assay: Effect on morphological changes in Trypanosoma brucei bloodstream form assessed as presence of glycosomes at 3 mM after 24 hrs by transmission electron microscopy; assay type: functional, organism-based; in short: as §5
Trypanosoma brucei [17] = assay: Effect on morphological changes in Trypanosoma brucei bloodstream form assessed as presence of more than one flagellum at 5 mM after 20 hrs by scanning electron microscopy; assay type: functional, organism-based
In short: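 Cells grown 20 h with 5 mM DHA. Fixed and stained as for TEM (glutaraldehyde, osmium tetroxide, uranyl acetate), then dehydrated through 50, 75, 95 and 100% ethanol. Critical-point dried and gold-palladium sputter-coated for scanning electron microscopy.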

Trypanosoma brucei [18] = assay: Effect on morphological changes in Trypanosoma brucei bloodstream form assessed as change in cell nucleus at 3 mM after 24 hrs by transmission electron microscopy; assay type: functional, organism-based; in short: as §5
Trypanosoma brucei [19] = assay: Induction of apoptosis-like programmed cell death in Trypanosoma brucei bloodstream form assessed as loss of mitochondrial-membrane potential at 1 mM after 24 hrs by TMRE staining; assay type: functional; in short: as §3
Trypanosoma brucei [20] = assay: Induction of programmed cell death in Trypanosoma brucei bloodstream form assessed as death of total cell population at > 4 mM up to 24 hrs using propidium iodide staining by FACS analysis
Trypanosoma brucei [21] = assay: Effect on cell cycle of Trypanosoma brucei bloodstream form assessed as increase in cells with two nuclei and one kinetoplast at 1 to 3 mM using DAPI staining by phase-contrast microscopy; assay type: functional, organism-based; in short: as §4
Trypanosoma brucei [22] = assay: Cell cycle arrest in Trypanosoma brucei bloodstream form assessed as accumulation at G2 phase at 2 mM after 24 hrs using propidium iodide staining by FACS analysis; assay type: functional; in short: as §2
Trypanosoma brucei [23] = assay: Effect on cell cycle of Trypanosoma brucei bloodstream form assessed as DNA content at 2 mM after 24 hrs using propidium iodide staining by FACS analysis; assay type: functional; in short: as §2
Trypanosoma brucei [24] = assay: Induction of apoptosis-like programmed cell death in Trypanosoma brucei bloodstream form assessed as increase in intracellular reactive oxygen species production at 1 mM after 24 hrs by FACS analysis; assay type: functional; in short: as §1

O=C(CO)CO [DIHYDROXYACETONE]
Activity (Trypanosoma brucei [1]): 14.4% | Activity (Trypanosoma brucei [2]): 100% | Activity (Trypanosoma brucei [3]): 9.7% | Activity (Trypanosoma brucei [4]): 23.2% | Activity (Trypanosoma brucei [5]): 7.3% | Activity (Trypanosoma brucei [6]): Dose-dependent effect | Activity (Trypanosoma brucei [7]): 31.4% | Activity (Trypanosoma brucei [8]): Active | pIC50 (Trypanosoma brucei [9]): 2.99 | Activity (Trypanosoma brucei [10]): Active | Activity (Trypanosoma brucei [11]): 6.3% | Activity (Trypanosoma brucei [12]): 26.8% | Activity (Trypanosoma brucei [13]): 10.1% | Activity (Trypanosoma brucei [14]): Active | Activity (Trypanosoma brucei [15]): Active | Activity (Trypanosoma brucei [16]): Active | Activity (Trypanosoma brucei [17]): Active | Activity (Trypanosoma brucei [18]): inactive | Activity (Trypanosoma brucei [19]): 4.9% | Activity (Trypanosoma brucei [20]): Active | Activity (Trypanosoma brucei [21]): Active | Activity (Trypanosoma brucei [22]): 50% | Activity (Trypanosoma brucei [23]): 9% | Activity (Trypanosoma brucei [24]): 5.9%
